Assay results taken from ChEMBL document CHEMBL1177815, “Synthesis and molecular docking studies of novel 2-chloro-pyridine derivatives containing flavone moieties as potential antitumor agents” (Bioorg Med Chem Lett, 2010).
Values after ≈ are worked out from the molar mass of the structure shown. Active and inactive are the calls of the source. No cut-off for these calls is given here.

How the values were obtained:
SGC-7901 = experiment: Cytotoxicity against human SGC7901 after 48 hrs by MTT assay; format: functional, cell-based
Summary of the method: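 SGC-7901 cells were diluted to 3 × 10⁴ cells/mL and seeded at 100 µL per well, then held 24 h at 37 °C in 5% CO₂ before treatment. Samples at pre-set concentrations went into six wells each, with 5-fluorouracil as positive control and DMSO as negative control. Read-out was absorbance at 570 nm. Data are the mean ± SD of three experiments in triplicate. IC50 is the concentration at which 50% of cells survive.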

[1] = biological target: DNA polymerase I, thermostable (Thermus aquaticus, UniProt P19821); experiment: Inhibition of Thermus aquaticus taq polymerase
[2] = biological target: T1, Telomerase reverse transcriptase (Homo sapiens, UniProt O14746); experiment: Inhibition of human telomerase in human SGC7901 cells by TRAP assay
[3] = Selectivity index, ratio of IC50 for taq polymerase to IC50 for human telomerase
Summary of the method: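 Selectivity index is the ratio of the concentration giving 50% Taq polymerase inhibition to the concentration giving 50% telomerase inhibition (modified TRAP, SGC-7901 cell extract).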

[4] = biological target: T1, Telomerase reverse transcriptase; experiment: Inhibition of human telomerase in human SGC7901 cells at 0 to 60 uM by TRAP assay; format: cell-based; settings: SGC-7901
Summary of the method: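 Telomerase inhibition was measured by a modified TRAP assay using SGC-7901 cell extract. Compounds were tested across the stated concentration range. IC50 is the concentration giving 50% telomerase inhibition. Ethidium bromide served as reference control.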

[5] = biological target: DNA polymerase I, thermostable (Thermus aquaticus) (UniProt P19821); experiment: Inhibition of Thermus aquaticus taq polymerase at 0 to 60 uM
[6] = Homo sapiens, SGC-7901, 48 h, read-out: IC50

T1 sequence (O14746 whole entry): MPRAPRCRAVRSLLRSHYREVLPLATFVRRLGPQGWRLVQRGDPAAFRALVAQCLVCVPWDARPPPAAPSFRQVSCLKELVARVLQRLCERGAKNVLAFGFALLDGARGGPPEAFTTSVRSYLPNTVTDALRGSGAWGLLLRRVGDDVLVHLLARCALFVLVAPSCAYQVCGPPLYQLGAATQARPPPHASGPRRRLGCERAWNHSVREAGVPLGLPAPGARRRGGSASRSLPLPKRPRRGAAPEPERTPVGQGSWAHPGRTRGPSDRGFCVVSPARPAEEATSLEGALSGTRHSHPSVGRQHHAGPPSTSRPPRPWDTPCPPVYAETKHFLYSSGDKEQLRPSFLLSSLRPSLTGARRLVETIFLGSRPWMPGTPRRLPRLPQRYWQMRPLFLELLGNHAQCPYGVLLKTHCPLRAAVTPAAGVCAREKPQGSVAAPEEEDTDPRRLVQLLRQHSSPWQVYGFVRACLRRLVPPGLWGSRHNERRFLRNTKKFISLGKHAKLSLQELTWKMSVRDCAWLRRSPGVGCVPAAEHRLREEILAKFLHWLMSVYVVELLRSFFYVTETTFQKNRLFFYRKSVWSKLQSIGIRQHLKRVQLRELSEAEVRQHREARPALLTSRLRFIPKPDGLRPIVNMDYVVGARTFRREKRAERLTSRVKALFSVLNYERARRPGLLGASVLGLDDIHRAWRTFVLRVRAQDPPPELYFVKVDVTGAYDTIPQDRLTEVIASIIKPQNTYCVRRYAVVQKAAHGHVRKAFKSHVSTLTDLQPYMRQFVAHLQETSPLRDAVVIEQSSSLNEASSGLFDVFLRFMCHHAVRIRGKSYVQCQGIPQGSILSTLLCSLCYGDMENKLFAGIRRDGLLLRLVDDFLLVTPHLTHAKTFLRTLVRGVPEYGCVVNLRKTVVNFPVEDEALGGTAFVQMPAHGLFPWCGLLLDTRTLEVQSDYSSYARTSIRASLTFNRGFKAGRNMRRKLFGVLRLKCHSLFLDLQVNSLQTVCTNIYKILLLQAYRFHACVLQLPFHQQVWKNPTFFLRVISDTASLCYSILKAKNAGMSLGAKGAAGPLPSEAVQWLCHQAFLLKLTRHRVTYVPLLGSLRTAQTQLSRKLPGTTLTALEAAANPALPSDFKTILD
DNA polymerase I, thermostable, sequence (P19821 whole entry): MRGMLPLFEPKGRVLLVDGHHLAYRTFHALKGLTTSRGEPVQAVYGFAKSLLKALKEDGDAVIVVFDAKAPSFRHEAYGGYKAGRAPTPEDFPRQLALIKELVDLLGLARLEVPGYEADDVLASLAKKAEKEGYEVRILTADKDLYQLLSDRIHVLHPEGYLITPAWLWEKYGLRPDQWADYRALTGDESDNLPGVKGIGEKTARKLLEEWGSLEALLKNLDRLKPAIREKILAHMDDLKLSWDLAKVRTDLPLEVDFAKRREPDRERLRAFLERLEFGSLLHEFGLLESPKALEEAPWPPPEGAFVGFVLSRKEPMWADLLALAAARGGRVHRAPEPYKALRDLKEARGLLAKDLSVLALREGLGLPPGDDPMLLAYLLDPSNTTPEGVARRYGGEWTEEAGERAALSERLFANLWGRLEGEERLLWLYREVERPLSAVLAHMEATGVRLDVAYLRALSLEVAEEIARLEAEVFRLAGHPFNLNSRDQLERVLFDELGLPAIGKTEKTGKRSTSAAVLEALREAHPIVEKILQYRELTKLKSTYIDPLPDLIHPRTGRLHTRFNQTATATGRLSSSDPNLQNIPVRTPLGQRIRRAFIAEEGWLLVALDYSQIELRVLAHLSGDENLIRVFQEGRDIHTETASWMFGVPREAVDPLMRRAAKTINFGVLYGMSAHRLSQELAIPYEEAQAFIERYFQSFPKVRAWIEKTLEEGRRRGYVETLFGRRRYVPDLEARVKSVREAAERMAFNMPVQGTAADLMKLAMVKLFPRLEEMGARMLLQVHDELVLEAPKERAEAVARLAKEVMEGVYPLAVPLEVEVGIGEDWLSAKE
DNA polymerase I, thermostable (Thermus aquaticus), sequence (P19821 whole entry): as above

COc1ccc(-c2coc3cc(OCc4ccc(Cl)nc4)ccc3c2=O)cc1
IC50 (SGC-7901; [6]): 31.9 µg/mL (≈ 81.1 µM) | IC50 [1]: 7.5 µM | IC50 [2]: 2.5 µM | Ratio IC50 [3]: 3

O=c1cc(-c2ccc(OCc3ccc(Cl)nc3)cc2)oc2cc(OCc3ccc(Cl)nc3)cc(O)c12
IC50 (SGC-7901; [6]): 22.3 µg/mL (≈ 42.7 µM) | IC50 [1]: 2 µM | IC50 [2]: 0.8 µM | Ratio IC50 [3]: 2.5

O=c1cc(-c2ccc(OCc3ccc(Cl)nc3)cc2)oc2cc(OCc3ccc(Cl)nc3)ccc12
IC50 (SGC-7901; [6]): 18.4 µg/mL (≈ 36.5 µM) | IC50 [1]: 5 µM | IC50 [2]: 3 µM | Ratio IC50 [3]: 1.6

O=c1[nH]cc(F)c(=O)[nH]1 [FLUOROURACIL]
IC50 (SGC-7901; [6]): 7.38 µg/mL (≈ 56.7 µM)

CC(=O)N1N=C(C)CC1c1ccccc1OCc1ccc(Cl)nc1 (stereo unspecified)
IC50 (SGC-7901; sgc-7901): Not Active | IC50 [1]: 53.2 µM | inhibition [4]: inactive

CC(=O)N1N=C(C)CC1c1ccc(OCc2ccc(Cl)nc2)cc1 (stereo unspecified)
IC50 (SGC-7901; sgc-7901): Not Active | IC50 [2]: 46.7 µM

COc1ccc(-c2oc3ccccc3c(=O)c2OCc2ccc(Cl)nc2)cc1
IC50 (SGC-7901; sgc-7901): Not Active | inhibition [5]: inactive | inhibition [4]: inactive

O=c1cc(-c2ccccc2)oc2cc(OCc3ccc(Cl)nc3)cc(O)c12
IC50 (SGC-7901; sgc-7901): Not Active | IC50 [1]: 27.5 µM | IC50 [2]: 20.9 µM | Ratio IC50 [3]: 1.3

O=c1c(OCc2ccc(Cl)nc2)c(-c2ccccc2)oc2ccccc12
IC50 (SGC-7901; sgc-7901): Not Active | inhibition [5]: inactive | inhibition [4]: inactive

O=c1cc(-c2ccc(OCc3ccc(Cl)nc3)cc2)oc2cc(O)cc(O)c12
IC50 (SGC-7901; [6]): 25.9 µg/mL (≈ 65.5 µM) | IC50 [1]: 6.8 µM | IC50 [2]: 3.5 µM | Ratio IC50 [3]: 1.9

COc1ccc(-c2cc(=O)c3ccc(OCc4ccc(Cl)nc4)cc3o2)cc1
IC50 (SGC-7901; [6]): 35.2 µg/mL (≈ 89.3 µM) | IC50 [1]: 6.4 µM | IC50 [2]: 3.1 µM | Ratio IC50 [3]: 2.1
